Columns and labels:
[1] = tested on: HT-29; experiment: Diffusion coefficient, D in HT29 multicellular layers; format: ADME, cell-based; settings: human
Outline: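 HT29 multicellular layers were grown 3 days on collagen-coated Teflon membranes, equilibrated 60 min under 95% O2/5% CO2 at 37 °C, then placed in a diffusion chamber. Donor and receiver were sampled up to 5 h and assayed by HPLC. D came from fitting both profiles to a Fickian model with membrane and MCL in series, corrected by support-only Ds.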

[2] = AUC in CD1 mouse at 562 umol/kg, ip; format: ADME, organism-based; settings: plasma
Outline: (§1)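 Single i.p. dose to CD-1 homozygous nude mice, drug as HCl salt in 0.9% saline, 5% DMSO/saline or lactate buffer (pH 4.0). Plasma total drug measured by HPLC at 75 or 100% of MTD (MTD from 1.33-fold dose steps, 6 mice). Noncompartmental analysis gave AUC, Cmax and t1/2.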

[3] = tested on: SiHa; experiment: Ratio of IC50 for SiHa cells under oxic conditions to hypoxic conditions after 4 hrs; format: functional, Homo sapiens
[4] = tested on: Mus musculus; experiment: Toxicity in ip dosed CD1 mouse; format: organism-based; settings: in vivo
Outline: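 MTD in CD-1 homozygous nude mice after single i.p. doses (HCl salts in saline, 5% DMSO/saline or lactate buffer pH 4.0), escalated in 1.33-fold increments. MTD taken as the highest dose causing no death, no body weight loss >15% and no other severe morbidity in any of 6 mice.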

[5] = Cmax in CD1 mouse at 562 umol/kg, ip; format: ADME, organism-based; design: dose 562 umol/kg, route intraperitoneal; settings: in vivo; outline: as §1
[6] = tested on: HT-29; experiment: Ratio of IC50 for HT29 cells under oxic conditions to hypoxic conditions after 4 hrs; format: functional, Homo sapiens
[7] = tested on: HT-29; experiment: Effect on human HT29 cells under hypoxic conditions assessed as drug level causing 10% clonogenic survival; format: functional
Outline: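 HT29 suspensions (1 or 2 × 10^6 cells/mL) in serum-free medium were stirred under 5% CO2/95% N2 for 90 min. Drug was added from deoxygenated DMSO stock at a level giving about 10% survival at 1 h, and samples were taken up to 3 h. Clonogenic survival (14 days, methylene blue) was fitted with the HPLC concentration–time data, and the 10% survival exposure was interpolated.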

[8] = Half life in CD1 mouse at 562 umol/kg, ip; format: ADME, organism-based; settings: in vivo; outline: as §1
[9] = tested on: SiHa; experiment: Cytotoxicity against human SiHa cells under hypoxic conditions after 4 hrs; format: functional, cell-based
[10] = Solubility in culture medium in presence of 5% fetal calf serum; format: physicochemical; settings: culture medium with 5% fetal calf serum
[11] = tested on: HT-29; experiment: Antitumor activity against human HT29 cells implanted in CD1 mouse assessed as clonogenic survival at 562 umol/kg, ip after 18 hrs relative to control; format: functional
Outline: (§2)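 HT29 xenografts in CD-1 homozygous nude mice; single i.p. dose of drug alone, formulated as the HCl salt in 0.9% saline, 5% DMSO/saline or lactate buffer (pH 4.0). Tumors excised 18 h later, dissociated to single-cell suspensions and plated. Clonogens/g of tumor counted; surviving fraction = treated/control clonogens/g.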

[12] = tested on: HT-29; experiment: Antitumor activity against human HT29 cells implanted in CD1 mouse at 562 umol/kg, ip administered 5 mins after irradiation by excision assay relative to radiation alone; format: functional
Outline: (§3)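 Hypoxic-cell excision assay in HT29 xenografts in CD-1 homozygous nude mice. Mice received 20 Gy γ radiation to sterilize oxic tumor cells, then a single i.p. drug dose (HCl salt in saline, 5% DMSO/saline or pH 4.0 lactate buffer) 5 min later. Tumors excised at 18 h and plated for clonogens/g. Log cell kill = log(clonogens/g, radiation only) − log(clonogens/g, radiation plus drug).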

[13] = tested on: HT-29; experiment: Cytotoxicity against human HT29 cells under hypoxic conditions after 4 hrs; format: functional, cell-based; settings: HT-29, 4 h
[14] = AUC in CD1 mouse at 1000 umol/kg, ip; format: ADME, organism-based; settings: plasma; outline: as §1
[15] = tested on: HT-29; experiment: Antitumor activity against human HT29 cells implanted in CD1 mouse assessed as clonogenic survival at 1000 umol/kg, ip after 18 hrs relative to control; format: functional; outline: as §2
[16] = tested on: HT-29; experiment: Antitumor activity against human HT29 cells implanted in CD1 mouse at 1000 umol/kg, ip administered 5 mins after irradiation by excision assay relative to radiation alone; format: functional; outline: as §3
[17] = Half life in CD1 mouse at 1000 umol/kg, ip; format: ADME, organism-based; settings: in vivo; outline: as §1
[18] = Cmax in CD1 mouse at 1000 umol/kg, ip; format: ADME, organism-based; design: dose 1000 umol/kg, route intraperitoneal; settings: in vivo; outline: as §1
[19] = AUC in CD1 mouse at 133 umol/kg, ip; format: ADME, organism-based; settings: plasma; outline: as §1
[20] = Cmax in CD1 mouse at 133 umol/kg, ip; format: ADME, organism-based; design: dose 133 umol/kg, route intraperitoneal; settings: in vivo; outline: as §1
[21] = tested on: HT-29; experiment: Antitumor activity against human HT29 cells implanted in CD1 mouse assessed as clonogenic survival at 133 umol/kg, ip after 18 hrs relative to control; format: functional; outline: as §2
[22] = tested on: HT-29; experiment: Antitumor activity against human HT29 cells implanted in CD1 mouse at 133 umol/kg, ip administered 5 mins after irradiation by excision assay relative to radiation alone; format: functional; outline: as §3
[23] = Half life in CD1 mouse at 421 umol/kg, ip; format: ADME, organism-based; settings: in vivo; outline: as §1
[24] = Cmax in CD1 mouse at 421 umol/kg, ip; format: ADME, organism-based; design: dose 421 umol/kg, route intraperitoneal; settings: in vivo; outline: as §1
[25] = AUC in CD1 mouse at 421 umol/kg, ip; format: ADME, organism-based; settings: plasma; outline: as §1

| SMILES | D [1] | Ratio IC50 [3] | MTD [4] | Ratio IC50 [6] | Activity [7] | IC50 [9] | solubility [10] | IC50 [13] | also measured |
| --- | --- | --- | --- | --- | --- | --- | --- | --- | --- |
| [O-][n+]1nc(NCCN2CCOCC2)[n+]([O-])c2ccccc21 | 3.63e-07 cm²/s | 44 | 562 µmol/kg | 34 | 47.5 µM·h | 6.6 µM | > 49 mM | 17.3 µM | AUC [2]: 105 µM·h; Cmax [5]: 160 µM; half-life [8]: 16.5 min; LCK [11]: 0.29; LCK [12]: 0.6 |
| COc1ccc2c(c1)[n+]([O-])c(NCCN(C)C)n[n+]2[O-] | 2.32e-07 cm²/s | 232 | 1000 µmol/kg | 89 | 26.1 µM·h | 2.9 µM | 46 mM | 7.7 µM | AUC [14]: 240 µM·h; LCK [15]: 0.15; LCK [16]: 1.84; half-life [17]: 51.5 min; Cmax [18]: 157 µM |
| Nc1n[n+]([O-])c2ccccc2[n+]1[O-] [TIRAPAZAMINE] | 4.04e-07 cm²/s |  | 178 µmol/kg |  | 24.3 µM·h | 2.5 µM | 8.9 mM | 5.1 µM | AUC [19]: 49.2 µM·h; Cmax [20]: 61.7 µM; LCK [21]: 0.15; LCK [22]: 0.59 |
| COCCOc1ccc2c(c1)[n+]([O-])c(NCCN(C)C)n[n+]2[O-] |  | 401 | 1330 µM/g | 117 | 51.8 µM·h | 1.6 µM | > 51 mM | 5 µM | AUC [2]: 257 µM·h; half-life [8]: 44.9 min; LCK [11]: -0.08; LCK [12]: 0.3 |
| CN(C)CCNc1n[n+]([O-])c2ccc(C(C)(C)C)cc2[n+]1[O-] | 8.63e-07 cm²/s | 78 | 421 µmol/kg | 99 | 11.4 µM·h | 1.1 µM | 38 mM | 3.7 µM | half-life [23]: 12.5 min; Cmax [24]: 16.1 µM; AUC [25]: 9.73 µM·h |
| Cc1ccc2c(c1)[n+]([O-])c(NCCN1C(C)CCCC1C)n[n+]2[O-] (stereo not given) | 9.45e-07 cm²/s | 159 | 421 µmol/kg | 126 | 15.4 µM·h | 0.8 µM | 48 mM | 2.8 µM | half-life [23]: 19.1 min; Cmax [24]: 19.6 µM; AUC [25]: 18.3 µM·h |
| CN(C)CCNc1n[n+]([O-])c2ccc(OCC3CC3)cc2[n+]1[O-] |  | 101 | 750 µM/g | 35 | 45.1 µM·h | 2.1 µM | 43 mM | 3.8 µM | AUC [14]: 51.3 µM·h; LCK [15]: -0.14; LCK [16]: -0.06; half-life [17]: 33.9 min |
